Results from article PMC4030725 (Molecular pharmaceutics, 2013).
Read-outs that look alike come from different tables or passages of the source.

Experiments:
UGT1A9 = details: cited from earlier work
HeLa-UGT1A9 cells [1] = assay: Fraction metabolized; assay type: in vitro ADME, human; details: six DHFs compared at five loading concentrations (Fig. 8A)
BCRP = biological target: T1, BCRP (Homo sapiens, UniProt Q9UNQ0); assay: BCRP-mediated efflux of flavone glucuronides from HeLa-UGT1A9 cells; assay type: in vitro ADME; details: for Log(CLint) / Vmax: BCRP-mediated glucuronide efflux, HeLa-UGT1A9 cells; for Km: efflux kinetic parameter Km, HeLa-UGT1A9 cells (Table 2, unit inferred)
T1 sequence (Q9UNQ0 1-655): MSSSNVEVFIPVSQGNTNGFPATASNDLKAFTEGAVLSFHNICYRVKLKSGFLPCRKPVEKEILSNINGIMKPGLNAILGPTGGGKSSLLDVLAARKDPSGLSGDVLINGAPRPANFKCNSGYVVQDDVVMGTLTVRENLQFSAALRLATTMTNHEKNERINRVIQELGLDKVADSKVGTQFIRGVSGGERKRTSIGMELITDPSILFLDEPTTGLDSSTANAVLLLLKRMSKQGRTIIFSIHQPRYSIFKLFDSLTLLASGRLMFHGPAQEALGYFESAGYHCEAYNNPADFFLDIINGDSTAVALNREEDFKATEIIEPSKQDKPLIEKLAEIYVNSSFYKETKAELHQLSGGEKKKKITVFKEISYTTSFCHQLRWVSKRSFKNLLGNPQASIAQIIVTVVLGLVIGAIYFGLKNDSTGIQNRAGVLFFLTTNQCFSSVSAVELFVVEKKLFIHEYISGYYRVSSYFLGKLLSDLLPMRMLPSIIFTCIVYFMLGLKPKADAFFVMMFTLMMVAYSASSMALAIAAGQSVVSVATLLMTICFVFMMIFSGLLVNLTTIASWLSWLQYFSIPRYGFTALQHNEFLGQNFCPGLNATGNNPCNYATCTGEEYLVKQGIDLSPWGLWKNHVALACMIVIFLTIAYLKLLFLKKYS
Procedure, shortened: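 HeLa cells stably expressing UGT1A9 were used 3 days post-seeding and washed twice with 37°C HBSS (pH 7.4). They were loaded at 37°C with a mono- or dihydroxyflavone aglycone in HBSS, diluted from a 100X DMSO/methanol (1:4) stock. Medium was sampled within the linear time range, quenched with acetonitrile/acetic acid and analysed by UPLC-DAD. Rates (pmol/min/mg protein) were fitted against intracellular glucuronide concentration; CLint = Vmax/Km. n=3.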

[2] = biological target: T2, Human BCRP (Arg482) membrane vesicles (Homo sapiens, UniProt Q9UNQ0); assay: Vesicular transport of HF glucuronides in BCRP-overexpressing membrane vesicles; assay type: in vitro ADME; details: for difference in Km between membrane vesicles and HeLa-UGT1A9 cells: BCRP vesicles vs HeLa-UGT1A9 cells; for Km: efflux kinetic parameter Km, BCRP membrane vesicles (Table 2, unit inferred)
T2 sequence (Q9UNQ0 1-655): T1 sequence (Q9UNQ0 1-655)
Procedure, shortened: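 Inside-out human BCRP (Arg482) membrane vesicles were incubated with glucuronide substrate and 5 mM ATP, or AMP as control, in 10 mM MgCl₂/10 mM Tris-HCl (pH 7.4). The reaction was stopped with cold buffer, followed by rapid filtration through glass-fibre filters and ice-cold washes. Filters were extracted in 50% methanol with sonication, centrifuged and analysed by UPLC. ATP-dependent transport was taken as ATP minus AMP values.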

HeLa-UGT1A9 cells [3] = assay type: in vitro ADME, human; details: end of experiment
Procedure, shortened: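 After the efflux incubation, cells were washed twice with ice-cold HBSS, collected in HBSS and sonicated for 30 min at 4°C. Lysates were centrifuged at 15,500 rpm for 20 min. Supernatant was mixed with acetonitrile/acetic acid stop solution and glucuronides were quantified by UPLC-DAD. Protein was measured by assay kit against a BSA standard, and concentration was calculated assuming a cell volume of 4 μl/mg protein. n=3.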

[4] = UGT1A9-mediated glucuronidation of the aglycone, ref Wu and Hu [37]
[5] = loading aglycone concentration 1.25 μM
[6] = loading aglycone concentration 2.5 μM
[7] = loading aglycone concentration 5 μM
[8] = loading aglycone concentration 10 μM
[9] = loading aglycone concentration 15 μM
[10] = loading aglycone concentration 20 μM
[11] = loading aglycone concentration 0.3125 μM
[12] = loading aglycone concentration 0.625 μM

O=c1c(O)c(-c2ccccc2)oc2ccccc12 [3HF, 3-Hydroxyflavone]
Km (UGT1A9; [4]): 0.3 µM
Log(CLint)′ (UGT1A9; [4]): 3.84
Vmax′ (UGT1A9; [4]): 2100 pmol/mg/min

O=c1c(O)c(-c2ccccc2)oc2cccc(O)c12 [3,5 DHF, 3,5-Dihydroxyflavone]
fmet (HeLa-UGT1A9 cells [1]): least sensitive to the rising concentration
Km (UGT1A9; [4]): 0.25 µM
Log(CLint)′ (UGT1A9; [4]): 3.88
Vmax′ (UGT1A9; [4]): 1900 pmol/mg/min

O=c1c(O)c(-c2ccccc2)oc2ccc(O)cc12 [3,6DHF, 3,6-Dihydroxyflavone]
fmet (HeLa-UGT1A9 cells [1]): highest fmet value at all tested concentration
Km (UGT1A9; [4]): 0.62 µM
Log(CLint)′ (UGT1A9; [4]): 4.34
Vmax′ (UGT1A9; [4]): 13000 pmol/mg/min

O=C(O)[C@H]1O[C@@H](Oc2c(-c3ccccc3)oc3ccccc3c2=O)[C@H](O)[C@@H](O)[C@@H]1O [3HF-G]
Log(CLint) (BCRP): 1.23
Vmax (BCRP): 165.6 ± 10.1 pmol/mg/min
Km (BCRP): 9.7 µM
difference in Km between membrane vesicles and HeLa-UGT1A9 cells [2]: approximately 3 fold
Km [2]: 29 µM
Intracellular Con. of HFs-G or DHFs-3-O-G (HeLa-UGT1A9 cells [3]; [5]): 7.14 ± 3.02 µM
Intracellular Con. of HFs-G or DHFs-3-O-G (HeLa-UGT1A9 cells [3]; [6]): 38.56 ± 8.36 µM
Intracellular Con. of HFs-G or DHFs-3-O-G (HeLa-UGT1A9 cells [3]; [7]): 206.98 ± 12.39 µM
Intracellular Con. of HFs-G or DHFs-3-O-G (HeLa-UGT1A9 cells [3]; [8]): 335.57 ± 41.55 µM
Intracellular Con. of HFs-G (HeLa-UGT1A9 cells [3]; [9]): 356.82 ± 94.04 µM
Intracellular Con. of HFs-G (HeLa-UGT1A9 cells [3]; [10]): 280.60 ± 28.78 µM

O=c1c(O)c(-c2cccc(O)c2)oc2ccccc12 [3,3′ DHF, 3,3′-Dihydroxyflavone]
Km (UGT1A9; [4]): 0.11 µM
Log(CLint)′ (UGT1A9; [4]): 4.44
Vmax′ (UGT1A9; [4]): 3100 pmol/mg/min

O=c1c(O)c(-c2ccccc2O)oc2ccccc12 [3,2′DHF, 3,2′-Dihydroxyflavone]
Km (UGT1A9; [4]): 0.67 µM
Log(CLint)′ (UGT1A9; [4]): 1.89
Vmax′ (UGT1A9; [4]): 52 pmol/mg/min

O=c1cc(-c2ccccc2)oc2ccc(O)cc12 [6HF, 6-Hydroxyflavone]
Km (UGT1A9; [4]): 2.27 µM
Log(CLint)′ (UGT1A9; [4]): 1.53
Vmax′ (UGT1A9; [4]): 76.1 pmol/mg/min

O=c1cc(-c2ccccc2)oc2cccc(O)c12 [5HF, 5-Hydroxyflavone]
Vmax′ (UGT1A9; [4]): 118 pmol/mg/min
CLint′(Vmax′/ Km′) (UGT1A9): 123 µL/min/mg
Km (UGT1A9): 0.96 µM
Log(CLint)′ (UGT1A9): 2.09

O=c1cc(-c2cccc(O)c2)oc2ccccc12 [3′HF, 3′-Hydroxyflavone]
Km (UGT1A9; [4]): 2.02 µM
Log(CLint)′ (UGT1A9; [4]): 2.66
Vmax′ (UGT1A9; [4]): 926 pmol/mg/min

O=C(O)[C@H]1O[C@@H](Oc2cccc3oc(-c4ccccc4)cc(=O)c23)[C@H](O)[C@@H](O)[C@@H]1O [5HF-G]
Log(CLint) (BCRP): 0.77
Vmax (BCRP): 283.4 ± 20.0 pmol/mg/min
Km (BCRP): 48.5 µM
difference in Km between membrane vesicles and HeLa-UGT1A9 cells [2]: > 10 fold
Km [2]: 2.9 µM
Intracellular Con. of HFs-G or DHFs-3-O-G (HeLa-UGT1A9 cells [3]; [5]): 31.03 ± 0.44 µM
Intracellular Con. of HFs-G or DHFs-3-O-G (HeLa-UGT1A9 cells [3]; [6]): 47.98 ± 3.91 µM
Intracellular Con. of HFs-G or DHFs-3-O-G (HeLa-UGT1A9 cells [3]; [7]): 72.86 ± 2.26 µM
Intracellular Con. of HFs-G or DHFs-3-O-G (HeLa-UGT1A9 cells [3]; [8]): 94.74 ± 11.70 µM
Intracellular Con. of HFs-G (HeLa-UGT1A9 cells [3]; [9]): 18.32 ± 6.47 µM
Intracellular Con. of HFs-G (HeLa-UGT1A9 cells [3]; [10]): 235.51 ± 14.96 µM

O=c1cc(-c2ccccc2O)oc2ccccc12 [2′HF, 2′-Hydroxyflavone]
Km (UGT1A9; [4]): 0.4 µM
Log(CLint)′ (UGT1A9; [4]): 2.27
Vmax′ (UGT1A9; [4]): 74.4 pmol/mg/min

O=c1cc(-c2ccccc2)oc2cc(O)ccc12 [7HF, 7-Hydroxyflavone]
Km (UGT1A9; [4]): 3.59 µM
Log(CLint)′ (UGT1A9; [4]): 3.13
Vmax′ (UGT1A9; [4]): 4895 pmol/mg/min

O=c1c(O)c(-c2ccc(O)cc2)oc2ccccc12 [3,4′DHF, 3,4′-Dihydroxyflavone]
Km (UGT1A9; [4]): 0.13 µM
Vmax′ (UGT1A9; [4]): 1800 pmol/mg/min

O=c1c(O)c(-c2ccccc2)oc2cc(O)ccc12 [3,7DHF(3-OH), 3,7-Dihydroxyflavone]
Km (UGT1A9; [4]): 0.22 µM
Log(CLint)′ (UGT1A9; [4]): 4.32
Vmax′ (UGT1A9; [4]): 4600 pmol/mg/min

O=c1cc(-c2ccc(O)cc2)oc2ccccc12 [4′HF, 4′-Hydroxyflavone]
Km (UGT1A9; [4]): 1.46 µM
Log(CLint)′ (UGT1A9; [4]): 1.83
Vmax′ (UGT1A9; [4]): 98.7 pmol/mg/min

O=C(O)[C@H]1O[C@@H](Oc2c(-c3ccc(O)cc3)oc3ccccc3c2=O)[C@H](O)[C@@H](O)[C@@H]1O [3,4′DHF-3-O-G]
Log(CLint) (BCRP): 0.38
Vmax (BCRP): 86.0 ± 5.4 pmol/mg/min
Intracellular Con. of DHFs-3-O-G (HeLa-UGT1A9 cells [3]; [11]): 2.67 ± 0.09 µM
Intracellular Con. of DHFs-3-O-G (HeLa-UGT1A9 cells [3]; [12]): 14.27 ± 2.00 µM
Intracellular Con. of HFs-G or DHFs-3-O-G (HeLa-UGT1A9 cells [3]; [5]): 71.15 ± 6.11 µM
Intracellular Con. of HFs-G or DHFs-3-O-G (HeLa-UGT1A9 cells [3]; [6]): 241.60 ± 26.10 µM
Intracellular Con. of HFs-G or DHFs-3-O-G (HeLa-UGT1A9 cells [3]; [7]): 645.32 ± 5.81 µM
Intracellular Con. of HFs-G or DHFs-3-O-G (HeLa-UGT1A9 cells [3]; [8]): 715.62 ± 31.7 µM

O=C(O)[C@H]1O[C@@H](Oc2c(-c3ccccc3)oc3cccc(O)c3c2=O)[C@H](O)[C@@H](O)[C@@H]1O [3,5DHF-3-O-G]
Log(CLint) (BCRP): 0.72
Vmax (BCRP): 67.3 ± 6.2 pmol/mg/min
Intracellular Con. of DHFs-3-O-G (HeLa-UGT1A9 cells [3]; [11]): 2.28 ± 0.68 µM
Intracellular Con. of DHFs-3-O-G (HeLa-UGT1A9 cells [3]; [12]): 4.82 ± 0.02 µM
Intracellular Con. of HFs-G or DHFs-3-O-G (HeLa-UGT1A9 cells [3]; [5]): 14.70 ± 2.60 µM
Intracellular Con. of HFs-G or DHFs-3-O-G (HeLa-UGT1A9 cells [3]; [6]): 53.48 ± 3.45 µM
Intracellular Con. of HFs-G or DHFs-3-O-G (HeLa-UGT1A9 cells [3]; [7]): 242.98 ± 9.46 µM
Intracellular Con. of HFs-G or DHFs-3-O-G (HeLa-UGT1A9 cells [3]; [8]): 416.65 ± 12.34 µM
